One compound from ChEMBL document CHEMBL1154750 (J Med Chem, 2010) can be followed below.

Broadly, the inhibition is how much of the control response was suppressed. Read a low inhibition as little suppression.

This assay concerns the target Neuraminidase (Influenza A virus) (UniProt B4URF0). The assay can be described thus: Inhibition of oseltamivir-resistant Influenza Virus A/342/0 (H1N1) neuraminidase at 52.5 uM. In outline:
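Human oseltamivir-resistant H1N1 NA tested at a single 52.5 μM concentration in the NA-Star chemiluminescent assay. Compound and virus dilution were held 20 min at 37 C, then substrate (1:500) was added for 30 min at room temperature. Value given as percent inhibition relative to six untreated virus controls.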

Chain of Neuraminidase (Influenza A virus) (B4URF0 as listed by the source): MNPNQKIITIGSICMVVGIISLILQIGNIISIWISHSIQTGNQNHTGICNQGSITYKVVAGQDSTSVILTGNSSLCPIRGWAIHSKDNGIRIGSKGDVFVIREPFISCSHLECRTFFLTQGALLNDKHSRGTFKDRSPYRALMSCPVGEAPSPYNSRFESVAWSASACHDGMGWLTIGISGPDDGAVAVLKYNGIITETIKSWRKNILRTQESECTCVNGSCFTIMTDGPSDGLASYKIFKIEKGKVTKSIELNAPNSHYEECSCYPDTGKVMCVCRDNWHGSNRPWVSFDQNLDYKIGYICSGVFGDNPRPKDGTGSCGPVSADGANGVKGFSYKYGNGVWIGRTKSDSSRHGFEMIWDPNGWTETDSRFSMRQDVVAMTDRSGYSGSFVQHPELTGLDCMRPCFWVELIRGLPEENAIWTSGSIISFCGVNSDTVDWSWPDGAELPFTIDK

In turn, `O=C(CCc1ccccc1)C[C@@H]1C[C@@H](c2ccccc2)c2c(cc(/C=C/c3ccccc3)oc2=O)O1` [KATSUMADAIN A] displayed an inhibition of 45.9%.
